Assay results as given in ChEMBL document CHEMBL1795283, “Dihydro-β-agarofuran sesquiterpenes isolated from Celastrus vulcanicola as potential anti-Mycobacterium tuberculosis multidrug-resistant agents” (2011).
Converted amounts (≈) assume the structure as drawn.

Columns and labels:
[1] = system: Mycobacterium tuberculosis; experiment: Antimycobacterial activity against Mycobacterium tuberculosis H37Rv after 24 hrs by tetrazolium microplate assay; type: functional
Summary of the method: (§1)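 TEMA broth microdilution; inoculum from 20–30-day-old slant growth suspended in Tween 80/0.2% BSA, adjusted to McFarland No. 1, final ca. 1.2 × 10⁶ CFU/mL. Compound mixed 1:1 with inoculum, DMSO solvent control; sealed plates incubated 37 °C 5 days, then MTT/Tween 80 added, 24 h 37 °C; yellow-to-purple colour change read. MIC = lowest concentration giving 100% inhibition; means of 3 or 4 replicates.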

[2] = system: Mycobacterium tuberculosis; experiment: Antimycobacterial activity against Mycobacterium tuberculosis isolate 02TBDM039EP097 after 24 hrs by tetrazolium microplate assay; type: functional; conditions: isolate 02TBDM039EP097, 24 h; summary of the method: as §1

Row | Structure (SMILES) | MIC [1] [µg/mL] | MIC [2] [µg/mL]
1 | CC1(C)O[C@]23[C@H](O)[C@H]1[C@H](O)[C@H](O)[C@]2(C)[C@@H](O)CC[C@]3(C)O | > 25 | > 25
2 | CC(=O)O[C@H]1CC[C@@H](C)[C@@]23C[C@@H](C[C@H](OC(=O)/C=C/c4ccccc4)[C@]12C)C(C)(C)O3 | > 25 | > 25
3 | CO[C@H]1/C=C/O[C@@]2(C)Oc3c(C)c(O)c4c(O)c(c(/C=N/N5CCN(C)CC5)c(O)c4c3C2=O)NC(=O)/C(C)=C\C=C\[C@H](C)[C@H](O)[C@@H](C)[C@@H](O)[C@@H](C)[C@H](OC(C)=O)[C@@H]1C [RIFAMPIN] | 0.063 (≈ 0.0766 µM) | > 16
4 | CC(=O)O[C@H]1[C@@H]2[C@@H](OC(=O)c3ccccc3)[C@@]3(OC2(C)C)[C@](C)([C@H]1OC(=O)c1ccccc1)[C@@H](OC(C)=O)[C@@H](O)C[C@]3(C)O | > 25 | > 25
5 | CC(=O)O[C@H]1[C@@H]2[C@@H](OC(=O)c3cccnc3)[C@@]3(OC2(C)C)[C@@](C)([C@@H](OC(C)=O)CC[C@]3(C)O)[C@H]1OC(=O)c1ccccc1 | > 25 | > 25
6 | CC(=O)O[C@H]1[C@@H]2[C@@H](OC(=O)c3cccnc3)[C@]3(OC2(C)C)[C@H](C)CC[C@H](OC(C)=O)[C@@]3(C)[C@H]1OC(=O)c1ccccc1 | > 25 | 25 (≈ 43.1 µM)
7 | CC(=O)O[C@H]1CC[C@](C)(O)[C@]23OC(C)(C)[C@H]([C@H](OC(=O)/C=C/c4ccccc4)[C@H](OC(=O)c4ccccc4)[C@]12C)[C@H]3OC(C)=O | > 25 | 12.5 (≈ 20.1 µM)
8 | CC(=O)O[C@H]1[C@@H]2[C@@H](OC(C)=O)[C@@]3(OC2(C)C)[C@@](C)([C@@H](OC(C)=O)CC[C@]3(C)O)[C@H]1OC(C)=O | > 25 | > 25
9 | CC(=O)O[C@H]1CC[C@@H](C)[C@]23OC(C)(C)[C@H](C[C@H](OC(=O)/C=C/c4ccccc4)[C@]12C)[C@H]3OC(C)=O | > 25 | 12.5 (≈ 25.8 µM)
10 | CC(=O)O[C@@H]1[C@@H]2[C@@H](OC(=O)c3cccnc3)[C@@]3(OC2(C)C)[C@@](C)([C@@H](OC(C)=O)CC[C@]3(C)O)[C@H]1OC(=O)c1ccccc1 | > 25 | > 25
11 | CC(=O)O[C@H]1CC[C@@H](C)[C@]23OC(C)(C)[C@H](C[C@H](OC(=O)c4ccccc4)[C@]12C)[C@H]3OC(=O)c1ccccc1 | > 25 | 6.2 (≈ 11.9 µM)
12 | CC(=O)O[C@H]1CC[C@@H](C)[C@]23OC(C)(C)[C@H](C[C@H](OC(=O)/C=C/c4ccccc4)[C@]12C)[C@H]3O | > 25 | 25 (≈ 56.5 µM)
13 | CC(=O)O[C@H]1CC[C@](C)(O)[C@]23OC(C)(C)[C@H]([C@H](OC(=O)[C@H](O)[C@@H](O)c4ccccc4)[C@H](OC(=O)c4ccccc4)[C@]12C)[C@H]3O | > 25 | > 25
14 | NNC(=O)c1ccncc1 [ISONIAZID] | 0.125 (≈ 0.911 µM) | 4 (≈ 29.2 µM)
15 | CC(=O)O[C@H]1[C@@H]2[C@@H](OC(=O)c3ccccc3)[C@@]3(OC2(C)C)[C@@](C)([C@@H](OC(C)=O)CC[C@]3(C)O)[C@H]1OC(=O)c1ccccc1 | > 25 | > 25
16 | CC(=O)O[C@H]1CC[C@](C)(O)[C@]23OC(C)(C)[C@H]([C@H](OC(=O)/C=C\c4ccccc4)[C@H](OC(=O)c4ccccc4)[C@]12C)[C@H]3O | > 25 | > 25
17 | CC(=O)O[C@H]1[C@@H]2[C@@H](O)[C@]3(OC2(C)C)[C@H](C)CC[C@H](OC(C)=O)[C@@]3(C)[C@H]1OC(=O)c1ccccc1 | > 25 | > 25
18 | CC(=O)O[C@H]1CC[C@](C)(O)[C@]23OC(C)(C)[C@H]([C@H](O)[C@H](OC(=O)c4ccccc4)[C@]12C)[C@H]3OC(C)=O | > 25 | > 25
19 | CC(=O)O[C@H]1CC[C@](C)(O)[C@]23OC(C)(C)[C@H]([C@H](OC(=O)/C=C/c4ccccc4)[C@H](OC(=O)c4ccccc4)[C@]12C)[C@H]3O | > 25 | 12.5 (≈ 21.6 µM)
20 | CC(=O)O[C@@H]1[C@@H]2[C@@H](OC(=O)c3ccccc3)[C@@]3(OC2(C)C)[C@@](C)([C@@H](OC(C)=O)CC[C@]3(C)O)[C@H]1OC(=O)c1ccccc1 | > 25 | 12.5 (≈ 21 µM)
21 | CC(=O)O[C@H]1CC[C@@H](C)[C@]23OC(C)(C)[C@H]([C@H](OC(=O)/C=C/c4ccccc4)[C@H](OC(=O)c4ccccc4)[C@]12C)[C@H]3O | > 25 | 12.5 (≈ 22.2 µM)
22 | CC(=O)O[C@H]1[C@@H]2[C@@H](OC(C)=O)[C@@]3(OC2(C)C)[C@@](C)([C@@H](OC(C)=O)CC[C@]3(C)O)[C@H]1O | > 25 | > 25
23 | CC(=O)O[C@H]1CC[C@@H](C)[C@]23OC(C)(C)[C@H]([C@H](OC(=O)/C=C\c4ccccc4)[C@H](OC(=O)c4ccccc4)[C@]12C)[C@H]3O | > 25 | 25 (≈ 44.4 µM)
24 | CC(=O)O[C@H]1[C@@H](O)C[C@](C)(O)[C@]23OC(C)(C)[C@H]([C@H](OC(=O)/C=C/c4ccccc4)[C@H](OC(=O)c4ccccc4)[C@]12C)[C@H]3O | > 25 | > 25
25 | CC(=O)O[C@H]1CC[C@](C)(O)[C@]23OC(C)(C)[C@H]([C@H](O)[C@H](OC(=O)c4ccccc4)[C@]12C)[C@H]3O [REISSANTIN D] | > 25 | > 25
26 | CC(=O)O[C@H]1[C@@H]2[C@@H](O)[C@@]3(OC2(C)C)[C@@](C)([C@@H](OC(C)=O)CC[C@]3(C)O)[C@H]1O | > 25 | > 25
